# Assay results reported in PubChem BioAssay AID465 (The Scripps Research Institute Molecular Screening Center, 2006).
# The campaign covered roughly 62,000 compounds. About 130 (0.21%) were called active. For the sample, actives were picked, then their nearest neighbours and some compounds at random. Values without a mark were called inactive.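 The calls were made as follows: active = inhibition above the mean of all tested compounds plus 3 SD (cut at about 40% in these data); inactive = the rest.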
# Assay: lowered NF-kB luciferase signal in HEK293 cells – cell-based, HEK-293 luciferase reporter, PMA/ionomycin, luminescence, antigen receptor NF-kB inhibitor project, primary screen (AID 465);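 also: 0% = stimulated DMSO wells and 100% = 10 µM reference inhibitor 5653914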
# Conditions: HEK-293 NF-kB luciferase reporter, at 3 µM, active compounds read high
# Outline: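 Signal: luciferase luminescence; Material: HEK-293 cells with stable firefly luciferase reporter driven by four HIV NF-kB elements; Probe or stimulus: PMA with ionomycin; Replication: tested once; Times: 1 h compound pretreatment, then 16 h stimulation at 37 °C, 5% CO2; Benchmarks: DMSO and 10 µM reference inhibitor; Evaluation: per-plate % inhibition versus controls.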
row,Structure (SMILES),inhibition
1,Cc1[nH]c2ccccc2c1C(=O)CSCC(=O)O,16%
2,Cc1ccsc1C(=O)OCC(=O)c1cc(C)n(CC2CCCO2)c1C (stereo not drawn),55.2% (active)
3,CCCCC(CC)C(=O)Nc1ccc(Cl)cn1 (stereo not drawn),-0.6%
4,O=c1ccc2cc(S(=O)(=O)N3CCN(c4ccccc4)CC3)ccc2o1,10.7%
5,CC1(C)CC(=O)C2=C(C1)NCN(CCCN1CCOCC1)C2,3.7%
6,COc1ccc(CCn2c(=N)c(C(=O)NCc3ccco3)cc3c(=O)n4cccc(C)c4nc32)cc1,7.9%
7,COc1cc(Cl)c(C)cc1NC(=O)CSc1nnc(-c2ccco2)n1CC(C)C,14.8%
8,O=C(c1cccc(C(=O)N2CCc3ccccc32)n1)N1CCc2ccccc21,1.5%
9,O=C1NC(Nc2nc3ccccc3s2)(C(F)(F)F)C(=O)N1C1CCCCC1 (stereo not drawn),50.1% (active)
10,CC(Sc1nncs1)C(=O)NCc1ccc2c(c1)OCO2 (stereo not drawn),-5.2%
11,Nc1ccc(-n2nncc2-c2ccco2)cc1,4%
12,O=C(Cc1cccs1)N1CCCC(c2nc(-c3ccc(S(=O)(=O)N4CCCC4)cc3)no2)C1 (stereo not drawn),6.1%
13,CCOC(=O)CNC(=O)c1nn(-c2cccc(OC)c2)c(=O)c2ccccc12,5.1%
14,CCOC(=O)c1cc(C)sc1NC(=O)C1CCC1,0.1%
15,O=C(CN1C(=O)c2ccccc2S1(=O)=O)N1CCc2ccccc21,59% (active)
16,CC(C)(C)NC(=O)Cn1nnc(-c2ccccc2Cl)n1,-10.7%
17,O=C(NCCCN1CCN(C2CCCCC2)CC1)Nc1ccccc1C(F)(F)F,7.8%
18,CCNC(=O)CCc1nc(-c2ccc(C(C)(C)C)cc2)no1,79.1% (active)
19,COc1ccc2c(Cl)c(-c3nnco3)sc2c1,26.5%
20,CCCC(NC(=O)c1ccccc1)c1nc2ccccc2n1Cc1ccc(C(=O)OC)o1 (stereo not drawn),17.4%
21,CCN(CC)CCCN1C(=O)C(=O)/C(=C(/O)c2c(C)nc3ccccn23)C1c1ccc(C)o1 (stereo not drawn),13.6%
22,O=C(CN1C(=O)NC2(CCCCC2)C1=O)NCCC1=CCCCC1,17.4%
23,CCc1cc(=O)oc2cc(OCC(=O)N3CCCc4ccccc43)ccc12,12.9%
24,O=S(=O)(/C=C/c1ccccc1)NCCc1ccccn1,3.3%
25,Cn1c(=O)n(C)c2cc(C(=O)Nc3ccc4c(c3)OCO4)ccc21,40.7% (active)

row,Structure (SMILES),inhibition
1,COCCNC(=O)CN(C(=O)CCC(=O)Nc1cc(C)on1)c1ccc(C)cc1C,1.1%
2,CC(CCO)Nc1nc2c([nH]1)c(=O)n(C)c(=O)n2C (stereo not drawn),22.2%
3,C(=C\c1ccccc1)/CSc1nnc(-c2cccnc2)n1Cc1ccco1,11.5%
4,CS(=O)(=O)N1CCN(C(=O)Cc2ccccc2)CC1,5.7%
5,C/C(=C\C(=O)c1cccnc1)Nc1ccc(C)c(C)c1,-5%
6,O=C(Cc1nn[nH]n1)NCCC1=CCCCC1,4.2%
7,COC(=O)c1ccccc1NC(=O)c1ccccc1NS(C)(=O)=O,14.9%
8,CCOC(=O)Cc1csc(NC(=O)CN(C)S(=O)(=O)c2ccc3c(c2)CCC(=O)N3)n1,0.2%
9,Nc1ccc(SCCN2C(=O)c3ccccc3C2=O)cc1,6.7%
10,CCCN1C2=C(C(=O)CCC2)C(c2ccc(O)c(Br)c2)C2=C1CCCC2=O,-2.4%
11,CCC(C)(C)n1nnnc1C(c1ccccc1OC)N1CCSCC1 (stereo not drawn),9.6%
12,CCOC(=O)N1CCN(C(=O)CN(c2ccc(C)c(C)c2)S(=O)(=O)c2ccccc2)CC1,10.2%
13,CCOC(=O)N1CCN(C(=O)COc2ccc(Br)cc2)CC1,3.3%
14,CCCn1c(SCC(=O)Nc2cccc(C(=O)OCC)c2)nnc1-c1ccoc1C,-4.2%
15,O=C1NC(c2ccncc2)Nc2sc3c(c21)CCCC3 (stereo not drawn),8%
16,CCOC(=O)c1cnc(SCC(=O)NCc2ccco2)nc1N,-2%
17,COc1ccc(-c2nnn(CC(=O)N(CCO)C(C(=O)NC3CCCC3)c3ccc(F)cc3)n2)cc1 (stereo not drawn),24%
18,CC(=O)Nc1ccc(S(=O)(=O)N2CCCC2C(=O)O)cc1 (stereo not drawn),6.9%
19,CCN(CC)S(=O)(=O)c1cc(C(=O)Nc2ccccn2)ccc1C,-11.3%
20,CC(=O)Oc1ccc(C(=O)Nc2nccs2)cc1,11.8%
21,CC(=O)c1c(C)n([O-])c2ccccc2[n+]1=O,12.7%
22,COc1ccc(N=Cc2c(O)[nH]c3ccccc23)cc1OC,-16.7%
23,COc1ccc(O)c(C(=O)c2cnc3onc(C(C)C)c3c2)c1,8.8%
24,O=C(c1ccc2c(c1)OCCO2)C1CCN(S(=O)(=O)c2cccc(F)c2)CC1,6.7%
25,Cc1ccccc1CSCC(=O)NC(=O)NC(C)(C)C,-1.2%

row,Structure (SMILES),inhibition
1,O=S(N1CCCCCC1)C12CC3CC(CC(C3)C1)C2 (stereo not drawn),19.1%
2,Cc1[nH]c2ccc(S(N)(=O)=O)cc2c1C,14.3%
3,CC(=O)OC(C(=O)NCCc1ccccc1)c1cccnc1 (stereo not drawn),15.3%
4,CC(Sc1nncn1C)C(=O)Nc1ccccc1-c1ccccc1 (stereo not drawn),14.4%
5,CC1CN(C(=O)CN2C(=O)NC(C)(c3ccccc3)C2=O)CC(C)O1 (stereo not drawn),6.5%
6,Cc1cc(=O)oc(C)c1C(=O)NCc1ccc(F)cc1,4.5%
7,Cn1c(NC(=O)c2ccc3c(c2)OCO3)cc(=O)n(C)c1=O,-1.2%
8,CCCCc1nc2c(=O)[nH]c3ccccc3c2o1,7.6%
9,O=C(CSc1ncccn1)NC(=O)NCc1ccccc1,13.2%
10,CCOc1cc(C(=O)N2CCc3cc(OC)c(OC)cc3C2)ccc1OC(F)F,31.7%
11,O=C1NC(c2cc3c(cc2Cl)OCO3)Oc2ccccc21 (stereo not drawn),6.8%
12,Cn1nnnc1SCC(=O)N1CCN(Cc2ccccc2)CC1,10.7%
13,Cc1ccc(-c2noc(CCC(=O)Nc3ccccc3N3CCN(C)CC3)n2)cc1,-2%
14,CCCn1cc(SCC(N)=O)c2ccccc21,2.8%
15,CCOC(=O)N1CCC(NC(=O)Cn2cc3c(n2)CCCCC3)CC1,17.8%
16,CCOC(=O)c1cccc(NC(=O)C2CCCN(S(=O)(=O)c3cnc[nH]3)C2)c1 (stereo not drawn),11.6%
17,O=C(CN1C2CCC1CC(NC(=O)C1CC1)C2)NCc1ccccc1 (stereo not drawn),7.7%
18,CCOC(=O)c1c(C)[nH]c(C(=O)NCc2ccccc2OC)c1C,-10.8%
19,CCc1c(C)nc2cc(-c3cccs3)[nH]n2c1=O,0.4%
20,Cc1cc(C(=O)OCC(=O)NCc2ccco2)c(C)n1-c1ccccc1,41.7% (active)
21,Cc1csc(NC(=O)C2CCCN2C(=O)OCC(C)C)n1 (stereo not drawn),3.7%
22,CC(=O)Nc1cc(C(=O)O)ccc1S(=O)(=O)c1ccc(Cl)cc1,15%
23,Cc1ccc(-c2cc(C(F)(F)F)n3nc(C(=O)N4CCCC4)cc3n2)cc1,13.3%
24,Cc1ccc2nc(S(=O)(=O)O)[nH]c2c1,13.2%
25,Cc1ccc(C)n1-c1ccncc1,4.5%

row,Structure (SMILES),inhibition
1,O=C(NCc1ccco1)C1CCCN(S(=O)(=O)c2cccc3nonc23)C1 (stereo not drawn),0.7%
2,CCCC(=O)Nc1nnc(CC(=O)OCC)s1,9.9%
3,Cc1ccnc(N2CCC(C(=O)NC3CCCCCC3)CC2)n1,11.5%
4,CC(C)CCn1c(CN(C)Cc2ccccc2)nc2c1c(=O)n(C)c(=O)n2C,10.4%
5,O=C(NCCN1CCOCC1)[C@H](Cc1ccccc1)N1C(=O)c2ccccc2C1=O,3.6%
6,CCOc1ccc(OCC)c(NC(=O)C(NS(=O)(=O)c2ccc3c(c2)oc(=O)n3C)C(C)C)c1 (stereo not drawn),12.5%
7,Cc1ccc(C(=O)Nc2nnc(-c3ccncc3)s2)o1,7.3%
8,COC(=O)Nc1ccc(S(=O)(=O)N(C)CC(F)(F)C(F)F)cc1,3.4%
9,Cc1ccc(NC(=O)CCNS(=O)(=O)c2ccc3c(c2)oc(=O)n3C)cc1C,13.6%
10,CCOC(=O)N1CCN(S(=O)(=O)c2ccc(C(=O)Nc3ccc(F)cc3F)cc2)CC1,17.4%
11,O=S(=O)(NCc1cccnc1)c1ccc(Br)s1,10.6%
12,CCC1Oc2ccc(Cl)cc2N(CC(=O)O)C1=O (stereo not drawn),10.2%
13,O=C(O)C1CCCN1S(=O)(=O)c1ccc2c(c1)CCC2 (stereo not drawn),15.4%
14,Cc1nc2ccc(S(=O)(=O)NCC(=O)O)cc2s1,-0.6%
15,O=C(Nc1c(C(=O)N2CCCCC2)cnn1-c1ccccc1)c1ccco1,-3.8%
16,COc1ccc(OC)c(NC(=O)CSc2nc3cccnc3n2C)c1,18.9%
17,Cc1cc(Cl)c(S(=O)(=O)NCCC(=O)O)cc1OCC(N)=O,1.4%
18,CCCCN=C(N)/C(C(=O)OCC)=C(\O)c1ccc(OC)cc1,7.4%
19,O=C(Cc1c(F)cccc1Cl)N1CCN(C(=O)c2ccco2)CC1,10.7%
20,CNC(=O)CSc1nnc(CCc2ccccc2)n1-c1ccccc1,11.6%
21,Cc1cccc2cc(CN(Cc3cccs3)C(c3nnnn3C3CCCC3)C(C)C)c(=O)[nH]c12 (stereo not drawn),42% (active)
22,COc1ccc(-c2nnn(Cc3nc(N)nc(N4CCCCC4)n3)n2)cc1,10.9%
23,COc1cc(OC)cc(C(=O)Nc2ncc3c(n2)CC(C)(C)CC3=O)c1,18.8%
